One series concerns U-87-MG spheroids. Nature of the series: Calcein-AM spheroid viability assay. The format is cell-based, human. The following applies: 10 μM, 24 h; six-day old spheroids, 10000 cells/well. In outline: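 Six-day-old U-87-MG spheroids seeded at 10000 cells/well in U-bottom low-attachment 24-well plates from monolayers grown to 70% confluence, in serum-free B27 neuronal basal medium or FBS-supplemented EMEM, with medium changed every 3 days. Exposed to the test compound at 10 μM for 24 h, moved to a fresh plate, washed three times with assay buffer, then stained with 3 μM Calcein-AM for 1 h at 37 °C. Imaged by fluorescence.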

For a further series, the system named is U-87-MG cells. The series is described as follows: Annexin V FITC-propidium iodide apoptosis assay, FACS. The format is cell-based, human. The following applies: Annexin V FITC/PI quadrant.
In the next series the test system is primary mouse neurons. Nature of the series: MTT cytotoxicity / cell viability, noncancer cells. The following applies: 24 h, n = 3. Type of series: cell-based. In outline: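 Primary mouse neurons were grown in serum-free DMEM/F12-based neural medium with L-glutamine, HEPES, penicillin/streptomycin and supplement. They were plated at 1×10^4 cells/well and allowed to spread for 24 h at 37 °C, 5% CO2, then treated with the test compound at 2 or 10 μM for 24 h. MTT was added for 4 h, then solubilizing solution for 4 h. Absorbance was read at 560 and 590 nm. Runs were in triplicate, with Student's t tests.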

The target in the next series is FABP3 (U-138-MG cells) (Homo sapiens, UniProt P05413). Nature of the series: FABP3-mediated internalization, antibody labeling and FACS. Type of series: cell-based. The following applies: serum-free, 10 μM, FACS, Coralite 594-conjugated FABP3 antibody. In outline:
(§1)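 Cells were kept in serum-free neuronal basal medium with B27 and seeded at 1×10^4 cells/well in 6-well plates, then left to spread for 4 h at 37 °C, 5% CO2. They were incubated with Coralite 594-conjugated anti-FABP3 mouse antibody, then with the test compound (10 μM) for 24 h. Cells were trypsinized, pelleted at […] for 5 min, resuspended in FACS buffer and filtered. Flow cytometry used 582 nm excitation.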

The target of a further series is FABP3 (U-87-MG cells) (Homo sapiens, UniProt P05413). The series is described as above. The format is cell-based. The following applies: serum-free, 10 μM, FACS, Coralite 594-conjugated FABP3 antibody. In outline: as §1

The text below walks through data of publication PMC10077566 (ACS Omega, 2023).

Sequence of FABP3 (U-138-MG cells) (P05413 whole entry): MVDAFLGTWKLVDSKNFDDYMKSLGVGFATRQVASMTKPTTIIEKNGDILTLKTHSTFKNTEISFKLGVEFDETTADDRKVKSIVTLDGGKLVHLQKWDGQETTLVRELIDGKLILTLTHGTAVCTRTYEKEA
Sequence of FABP3 (U-87-MG cells) (P05413 whole entry): as above

Consider `COc1cccc2c1C(=O)c1c(O)c3c(c(O)c1C2=O)C[C@@](O)(C(=O)CO)C[C@@H]3O[C@H]1C[C@H](N)[C@H](O)[C@H](C)O1` [DOX, doxorubicin], for which the “spheroid viability, Calcein-AM fluorescence” value in the series on U-87-MG spheroids was “scattered viable cells were seen throughout the spheroid”. Further, the values for the necrotic cells in the series on U-87-MG cells (2 μM) and with U-87-MG cells (10 μM) were 7.2% and 24%, respectively. Further, the figures for the cell viability in the series on primary mouse neurons (2 μM) and with primary mouse neurons (10 μM) were 49.3% and 27.2%, respectively.
As to ACGLSGLCVAK [A-COOP-K], the FABP3-mediated internalization result on FABP3 (U-138-MG cells) and on FABP3 (U-87-MG cells) was “did not show internalization” each time.

The cell viability is the share of living cells, or the viability signal relative to a control. Low readings indicate a greater loss of cells, high ones better survival.
